Test results as given in PMC6220780 (Clinical Pharmacology in Drug Development, 2018).
Where two headings read alike, the source gives them in different places. Marks after values point to notes of the source that are not given here.

Columns and labels:
[1] = system: Japanese patients with type 2 diabetes mellitus; experiment: Plasma glucose; assay type: in vivo, human; conditions: for FPG change from baseline / FPG postdose: single 5-mg oral dose, mean ± SD; for changes in plasma glucose AUC0-4 from baseline: single 5-mg dose
How it was run: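 Hospitalized patients received a single oral dose before breakfast on day 3. Plasma glucose was sampled predose and at 0.5, 1, 2, 4, 6, 8, 12 and 24 h and measured by autoanalyzer. AUC was calculated by the linear trapezoidal rule, with change from the day before dosing estimated per patient. Change in AUC0-4 was analyzed by 1-sample t test.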

[2] = Urinary excretion of luseogliflozin and metabolites up to 72 hours; assay type: in vivo, human; conditions: single 5-mg dose of luseogliflozin
How it was run: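 24-h urine was collected before dosing and over 0–24, 24–48 and 48–72 h after a single oral dose. Parent compound and metabolites were quantified by validated LC-MS/MS after solid-phase extraction with deuterated internal standards (parent LLOQ 0.1 ng/mL). Excretion rates were estimated from the urine concentrations.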

[3] = system: Japanese patients with type 2 diabetes mellitus; experiment: 24-hour urinary glucose excretion; assay type: in vivo, human; conditions: single 5-mg oral dose, mean ± SD
How it was run: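 Patients were hospitalized for 6 days and 5 nights on a stable diet, with no other antidiabetic drugs. A single oral dose of the test compound was given before breakfast on day 3. Glucose was measured by autoanalyzer in 24-h pooled urine collected before and after dosing.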

[4] = assay type: in vivo, human
How it was run: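 Samples were assayed by validated HPLC-MS/MS (solid-phase extraction, deuterated internal standard, negative-ion MRM; LLOQ 0.05 ng/mL). Parameters came from noncompartmental analysis. Group effects were assessed by ANOVA as geometric mean ratios to the normal-function group with 90% CIs.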

[5] = system: SGLT2; conditions: cited from earlier work
[6] = system: Japanese patients with type 2 diabetes mellitus; experiment: Safety: adverse events after a single 5-mg dose; assay type: in vivo, human
How it was run: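 Adverse events were recorded by type and incidence from monitoring of clinical laboratory tests, body weight, vital signs and electrocardiograms. Monitoring covered a 6-day hospital stay with a single oral dose on day 3, plus a follow-up visit 3–5 days after discharge.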

SMILES: CCOc1ccc(Cc2cc([C@@H]3S[C@H](CO)[C@@H](O)[C@H](O)[C@H]3O)c(OC)cc2C)cc1 [luseogliflozin, (1S)‐1,5‐anhydro‐1‐[5‐(4‐ethoxybenzyl)‐2‐methoxy‐4‐methylphenyl]‐1‐thio‐D‐glucitol]
- FPG change from baseline ([1]; G1, eGFR ≥90, n = 11): -27.4 ± 23.5 mg/dL
- FPG postdose ([1]; G1, eGFR ≥90, n = 11): 139.7 ± 25.2 mg/dL
- changes in plasma glucose AUC0-4 from baseline ([1]; G1, P < .05): −135 mg⋅h/dL
- FPG change from baseline ([1]; G2, eGFR 60–89, n = 17): -15.1 ± 13.6 mg/dL
- FPG postdose ([1]; G2, eGFR 60–89, n = 17): 136.4 ± 37.0 mg/dL
- changes in plasma glucose AUC0-4 from baseline ([1]; G2, P < .05): −104 mg⋅h/dL
- FPG change from baseline ([1]; G3a, eGFR 45–59, n = 9): −11.3 ± 13.5 ^b mg/dL
- FPG postdose ([1]; G3a, eGFR 45–59, n = 9): 140.1 ± 26.6 ^b mg/dL
- changes in plasma glucose AUC0-4 from baseline ([1]; G3a, P < .05): −108 mg⋅h/dL
- FPG change from baseline ([1]; G3b, eGFR 30–44, n = 12): −4.8 ± 11.8 ^c mg/dL
- FPG postdose ([1]; G3b, eGFR 30–44, n = 12): 135.7 ± 24.3 ^c mg/dL
- changes in plasma glucose AUC0-4 from baseline ([1]; G3b): −30.2 mg⋅h/dL
- FPG change from baseline ([1]; G4, eGFR <30, n = 6): 2.2 ± 7.9 mg/dL
- FPG postdose ([1]; G4, eGFR <30, n = 6): 125.8 ± 21.1 mg/dL
- changes in plasma glucose AUC0-4 from baseline ([1]; G4): −32.6 mg⋅h/dL
- difference in plasma glucose AUC0-4 from G1 (90%CI) ([1]; between G1 and G2): 32.3 (−22.8–87.5)
- difference in plasma glucose AUC0-4 from G1 (90%CI) ([1]; between G1 and G3a): 26.7 (−38.6 to 91.9)
- difference in plasma glucose AUC0-4 from G1 (90%CI) ([1]; between G1 and G3b): 92.2 (21.9–163)
- difference in plasma glucose AUC0-4 from G1 (90%CI) ([1]; between G1 and G4): 72.6 (−1.29 to 146)
- excreted in urine up to 72 hours after administration ([2]; G1): 4.68%
- excreted in urine up to 72 hours after administration ([2]; G2): 4.15%
- excreted in urine up to 72 hours after administration ([2]; G3a): 3.25%
- excreted in urine up to 72 hours after administration ([2]; G3b): 2.90%
- excreted in urine up to 72 hours after administration ([2]; G4): 2.15%
- UGE0-24 change from baseline ([3]; G1, eGFR ≥90, n = 11): 88.3 ± 36.9 g/day
- UGE0-24 postdose ([3]; G1, eGFR ≥90, n = 11): 111 ± 36.0 g/day
- UGE0-24 change from baseline ([3]; G2, eGFR 60–89, n = 17): 69.7 ± 19.1 g/day
- UGE0-24 postdose ([3]; G2, eGFR 60–89, n = 17): 82.6 ± 23.8 g/day
- UGE0-24 change from baseline ([3]; G3a, eGFR 45–59, n = 9): 57.3 ± 14.9 g/day
- UGE0-24 postdose ([3]; G3a, eGFR 45–59, n = 9): 64.4 ± 24.4 ^b g/day
- UGE0-24 change from baseline ([3]; G3a, eGFR 45–59, n = 9, listed as Luseogliflozin): 57.3 ± 14.9 ^b g/day
- UGE0-24 change from baseline ([3]; G3b, eGFR 30–44, n = 12): 35.3 ± 10.8 g/day
- UGE0-24 postdose ([3]; G3b, eGFR 30–44, n = 12): 39.4 ± 12.9 ^c g/day
- UGE0-24 change from baseline ([3]; G3b, eGFR 30–44, n = 12, listed as Luseogliflozin): 35.3 ± 10.8 ^c g/day
- UGE0-24 change from baseline ([3]; G4, eGFR <30, n = 6): 21.8 ± 7.10 g/day
- UGE0-24 postdose ([3]; G4, eGFR <30, n = 6): 23.7 ± 8.83 g/day
- ratio of the geometric mean (90%CI) of Cmax to the Cmax of G1 ([4]; G2 versus G1): 0.922 (0.756–1.13)
- ratio of the geometric mean of AUCinf (90%CI) to that of G1 ([4]; G2 versus G1): 1.05 (0.900–1.21)
- ratio of the geometric mean (90%CI) of Cmax to the Cmax of G1 ([4]; G3a versus G1): 0.939 (0.720–1.22)
- ratio of the geometric mean of AUCinf (90%CI) to that of G1 ([4]; G3a versus G1): 1.05 (0.842–1.32)
- ratio of the geometric mean (90%CI) of Cmax to the Cmax of G1 ([4]; G3b versus G1): 0.781 (0.607–1.01)
- ratio of the geometric mean of AUCinf (90%CI) to that of G1 ([4]; G3b versus G1): 1.04 (0.879–1.23)
- plasma concentration 72 hours after administration as fraction of the Cmax ([4]; G4, single 5-mg dose of luseogliflozin): approximately one‐fiftieth
- ratio of the geometric mean (90%CI) of Cmax to the Cmax of G1 ([4]; G4 versus G1): 0.724 (0.525–0.999)
- ratio of the geometric mean of AUCinf (90%CI) to that of G1 ([4]; G4 versus G1): 1.21 (0.947–1.53)
- concentration at 72 h ([4]; human, plasma, oral, 5 mg): 1.28 to 3.15 ng/mL
- selectivity for SGLT2 over SGLT1 ([5]; SGLT2 versus SGLT1): 1770 fold
- IC50 ([5]; read-out: half-maximal inhibitory concentration (IC50) for SGLT2): 2.26 nM
- AEs judged as moderate: increased blood glucose, patients ([6]; 57 patients): 2
- AEs judged as moderate: syncope, patients ([6]; 57 patients): 1
- number of AEs in the total study population ([6]; 57 patients, all of mild to moderate severity): 12
- Adverse event: Rash (Skin and subcutaneous tissue disorders) ([6]; G1 (n = 11)): 1
- All adverse events: number of patients ([6]; G1 (n = 11)): 1
- Adverse event: Blood glucose increased (Investigations) ([6]; G2 (n = 17)): 1
- Adverse event: Bundle branch block, right (Cardiac disorders) ([6]; G2 (n = 17)): 1
- All adverse events: number of patients ([6]; G2 (n = 17)): 2
- All adverse events: number of events ([6]; G3a (n = 10)): 2
- All adverse events: number of patients ([6]; G3a (n = 10)): 2
- Adverse event: Blood glucose increased (Investigations) ([6]; G3b (n = 13)): 1
- Adverse event: Dizziness (Nervous system disorders) ([6]; G3b (n = 13)): 1
- Adverse event: Syncope (Nervous system disorders) ([6]; G3b (n = 13)): 1
- All adverse events: number of patients ([6]; G3b (n = 13)): 3
- All adverse events: number of patients ([6]; G4 (n = 6)): 0
- deaths or serious AEs ([6]; any group): no deaths or serious AEs were observed
- AEs judged to be related to luseogliflozin administration ([6]; both judged to be mild): rash in the G1 group and dizziness in the G3b group
- changes in laboratory parameters or vital signs ([6]; during the study, data not shown): no clinically relevant changes
- number of patients with AEs in the total study population ([6]; of the 57 patients): 8
